Test results published in ChEMBL document CHEMBL1240526, “Development of a new epidermal growth factor receptor positron emission tomography imaging agent based on the 3-cyanoquinoline core: synthesis and biological evaluation” (Bioorg Med Chem, 2010).
Blank lines part the entries; values can stand above or below the compound they belong to.

How the values were obtained:
[1] = Biodistribution in human A431 cell xenografted nu/nu BALB/c mouse empty caecum at 3.7 MBq after 60 mins; type: ADME, organism-based, A-431; settings: in vivo, 1 h
[2] = test system: Duodenum; experiment: Biodistribution in human A431 cell xenografted nu/nu BALB/c mouse full duodenum at 3.7 MBq after 60 mins; type: ADME, organism-based, A-431; settings: in vivo, 1 h
[3] = Metabolic stability in mouse plasma assessed as compound remaining at 3.7 MBq after 30 mins; type: ADME, cell-free; settings: read-out: Stability
Method in brief: (§1)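 Non-tumor-bearing mice received 3.7 MBq of the ¹⁸F tracer iv. Plasma and liver were collected at 2, 30 and 60 min and snap-frozen. Samples were extracted in ice-cold MeOH (liver homogenized), centrifuged at 4 °C, then dried, filtered and run on radio-HPLC. Parent fraction = parent peak over total chromatogram radioactivity; plasma extraction efficiency 83.5%. Mean of three studies per time point.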

[4] = test system: Colon; experiment: Biodistribution in human A431 cell xenografted nu/nu BALB/c mouse empty colon at 3.7 MBq after 60 mins; type: ADME, organism-based, A-431; settings: in vivo, 1 h
[5] = Biodistribution in human A431 cell xenografted nu/nu BALB/c mouse plasma at 3.7 MBq after 60 mins; type: ADME, organism-based, A-431; settings: in vivo, 1 h
[6] = Metabolic stability in mouse liver assessed as compound remaining at 3.7 MBq after 30 mins; type: ADME, tissue-based; settings: read-out: Stability; method in brief: as §1
[7] = Biodistribution in human A431 cell xenografted nu/nu BALB/c mouse gallbladder at 3.7 MBq after 60 mins; type: ADME, organism-based, Gall bladder, A-431; settings: in vivo, 1 h
[8] = Metabolic stability in mouse plasma assessed as compound remaining at 3.7 MBq after 60 mins; type: ADME, cell-free; settings: read-out: Stability; method in brief: as §1
[9] = test system: Colon; experiment: Biodistribution in human A431 cell xenografted nu/nu BALB/c mouse full colon at 3.7 MBq after 60 mins; type: ADME, organism-based, A-431; settings: in vivo, 1 h
[10] = Biodistribution in human A431 cell xenografted nu/nu BALB/c mouse liver at 3.7 MBq after 60 mins; type: ADME, organism-based, A-431; settings: in vivo, 1 h
[11] = test system: Brain; experiment: Biodistribution in human A431 cell xenografted nu/nu BALB/c mouse brain at 3.7 MBq after 60 mins; type: ADME, organism-based, A-431; settings: in vivo, 1 h
[12] = test system: Jejunum; experiment: Biodistribution in human A431 cell xenografted nu/nu BALB/c mouse empty jejunum at 3.7 MBq after 60 mins; type: ADME, organism-based, A-431; settings: in vivo, 1 h
[13] = test system: Heart; experiment: Biodistribution in human A431 cell xenografted nu/nu BALB/c mouse heart at 3.7 MBq after 60 mins; type: ADME, organism-based, A-431; settings: in vivo, 1 h
[14] = test system: Stomach; experiment: Biodistribution in human A431 cell xenografted nu/nu BALB/c mouse empty stomach at 3.7 MBq after 60 mins; type: ADME, organism-based, A-431; settings: in vivo, 1 h
[15] = test system: Duodenum; experiment: Biodistribution in human A431 cell xenografted nu/nu BALB/c mouse empty duodenum at 3.7 MBq after 60 mins; type: ADME, organism-based, A-431; settings: in vivo, 1 h
[16] = Biodistribution in human A431 cell xenografted nu/nu BALB/c mouse full caecum at 3.7 MBq after 60 mins; type: ADME, organism-based, A-431; settings: in vivo, 1 h
[17] = Biodistribution in human A431 cell xenografted nu/nu BALB/c mouse tumor at 3.7 MBq after 60 mins; type: ADME, organism-based, Neoplasm, A-431; settings: in vivo, 1 h
[18] = test system: Jejunum; experiment: Biodistribution in human A431 cell xenografted nu/nu BALB/c mouse full jejunum at 3.7 MBq after 60 mins; type: ADME, organism-based, A-431; settings: in vivo, 1 h
[19] = test system: Spleen; experiment: Biodistribution in human A431 cell xenografted nu/nu BALB/c mouse spleen at 3.7 MBq after 60 mins; type: ADME, organism-based, A-431; settings: in vivo, 1 h
[20] = test system: Bone; experiment: Biodistribution in human A431 cell xenografted nu/nu BALB/c mouse bone at 3.7 MBq after 60 mins; type: ADME, organism-based, Bone element, A-431; settings: in vivo, 1 h
[21] = Metabolic stability in mouse plasma assessed as compound remaining at 3.7 MBq after 2 mins; type: ADME, cell-free; settings: read-out: Stability; method in brief: as §1
[22] = Metabolic stability in mouse liver assessed as compound remaining at 3.7 MBq after 60 mins; type: ADME, tissue-based; settings: read-out: Stability; method in brief: as §1
[23] = test system: Stomach; experiment: Biodistribution in human A431 cell xenografted nu/nu BALB/c mouse full stomach at 3.7 MBq after 60 mins; type: ADME, organism-based, A-431; settings: in vivo, 1 h
[24] = test system: Blood; experiment: Biodistribution in human A431 cell xenografted nu/nu BALB/c mouse blood at 3.7 MBq after 60 mins; type: ADME, organism-based, A-431; settings: in vivo, 1 h
[25] = test system: Kidney; experiment: Biodistribution in human A431 cell xenografted nu/nu BALB/c mouse kidney at 3.7 MBq after 60 mins; type: ADME, organism-based, A-431; settings: in vivo, 1 h
[26] = Metabolic stability in mouse liver assessed as compound remaining at 3.7 MBq after 2 mins; type: ADME, tissue-based; settings: read-out: Stability; method in brief: as §1
[27] = test system: Muscle tissue; experiment: Biodistribution in human A431 cell xenografted nu/nu BALB/c mouse muscle at 3.7 MBq after 60 mins; type: ADME, organism-based, A-431; settings: in vivo, 1 h
[28] = test system: Lung; experiment: Biodistribution in human A431 cell xenografted nu/nu BALB/c mouse lung at 3.7 MBq after 60 mins; type: ADME, organism-based, A-431; settings: in vivo, 1 h
[29] = Biodistribution in human A431 cell xenografted nu/nu BALB/c mouse urine at 3.7 MBq after 60 mins; type: ADME, organism-based, A-431; settings: in vivo, 1 h
[30] = target: Epidermal growth factor receptor (Homo sapiens, UniProt P00533); experiment: Inhibition of EGFR autophosphorylation in human A431 cells; type: cell-based, A-431
Sequence of Epidermal growth factor receptor (P00533 whole entry): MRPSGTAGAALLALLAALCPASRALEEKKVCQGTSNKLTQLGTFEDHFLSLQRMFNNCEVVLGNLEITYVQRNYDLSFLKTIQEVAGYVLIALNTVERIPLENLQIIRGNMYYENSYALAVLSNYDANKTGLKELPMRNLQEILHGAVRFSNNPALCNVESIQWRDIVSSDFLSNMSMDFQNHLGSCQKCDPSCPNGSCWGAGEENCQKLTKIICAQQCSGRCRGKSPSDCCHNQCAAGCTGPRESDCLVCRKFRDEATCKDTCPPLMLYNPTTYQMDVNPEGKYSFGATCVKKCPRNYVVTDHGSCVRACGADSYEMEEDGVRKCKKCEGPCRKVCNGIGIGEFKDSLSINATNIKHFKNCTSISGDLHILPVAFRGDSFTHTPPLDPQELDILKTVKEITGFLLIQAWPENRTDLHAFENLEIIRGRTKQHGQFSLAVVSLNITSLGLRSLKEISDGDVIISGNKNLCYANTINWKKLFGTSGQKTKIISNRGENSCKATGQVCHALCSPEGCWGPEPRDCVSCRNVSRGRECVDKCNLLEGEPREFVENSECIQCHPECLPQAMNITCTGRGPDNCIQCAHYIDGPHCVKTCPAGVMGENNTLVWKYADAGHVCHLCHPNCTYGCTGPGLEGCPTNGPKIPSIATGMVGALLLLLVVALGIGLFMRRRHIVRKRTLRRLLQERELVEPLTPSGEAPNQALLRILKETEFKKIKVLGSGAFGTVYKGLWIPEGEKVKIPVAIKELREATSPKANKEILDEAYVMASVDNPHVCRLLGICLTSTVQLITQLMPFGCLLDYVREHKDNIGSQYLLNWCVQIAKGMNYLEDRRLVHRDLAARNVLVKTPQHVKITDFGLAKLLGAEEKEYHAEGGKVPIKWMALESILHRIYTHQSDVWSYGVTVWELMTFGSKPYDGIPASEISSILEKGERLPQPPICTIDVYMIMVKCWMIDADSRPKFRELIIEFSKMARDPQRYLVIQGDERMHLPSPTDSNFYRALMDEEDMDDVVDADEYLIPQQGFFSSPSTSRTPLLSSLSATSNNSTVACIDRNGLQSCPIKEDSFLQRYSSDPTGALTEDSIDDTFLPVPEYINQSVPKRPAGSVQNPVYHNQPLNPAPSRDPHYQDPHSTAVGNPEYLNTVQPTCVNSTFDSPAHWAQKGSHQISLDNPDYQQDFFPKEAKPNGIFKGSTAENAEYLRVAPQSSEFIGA

Drug uptake [1]: 0.068 % ID/g | Drug uptake [2]: 1.987 % ID/g | remaining at 0.5 h [3]: 62.8% | Drug uptake [4]: 0.197 % ID/g | Drug uptake [5]: 0.027 % ID/g | remaining at 0.5 h [6]: 85.1% | Drug uptake [7]: 8.561 % ID/g | remaining at 1 h [8]: 49.8% | Drug uptake [9]: 0.236 % ID/g | Drug uptake [10]: 0.392 % ID/g | Drug uptake [11]: 0.006 % ID/g | Drug uptake [12]: 0.344 % ID/g | Drug uptake [13]: 0.041 % ID/g | Drug uptake [14]: 0.215 % ID/g | Drug uptake [15]: 1.453 % ID/g | Drug uptake [16]: 0.161 % ID/g | Drug uptake [17]: 0.082 % ID/g | Drug uptake [18]: 0.489 % ID/g | Drug uptake [19]: 0.211 % ID/g | Drug uptake [20]: 0.031 % ID/g | remaining at 2 min [21]: 98.9% | remaining at 1 h [22]: 75.5% | Drug uptake [23]: 1.341 % ID/g | Drug uptake [24]: 0.022 % ID/g | Drug uptake [25]: 0.711 % ID/g | remaining at 2 min [26]: 95% | Drug uptake [27]: 0.018 % ID/g | Drug uptake [28]: 0.138 % ID/g | Drug uptake [29]: 0.151 % ID/g
Compound: CCOc1cc2ncc(C#N)c(Nc3ccc(F)c(Cl)c3)c2cc1NC(=O)/C=C/CNCc1cn(CCF)nn1

IC50 [30]: > 1 µM
Compound: Nc1cc2ncnc(Nc3cccc(Br)c3)c2cc1N
